ChEMBL document CHEMBL1157001, “Synthesis and antibacterial evaluation of isoxazolinyl oxazolidinones: Search for potent antibacterial” (2009)
Values after ≈ are worked out from the molar mass of the structure shown. Active and inactive are the calls of the source. No cut-off for these calls is given here.

Assays:
Escherichia coli = assay: Antibacterial activity against Escherichia coli ATCC 9637 after 24 hrs; format: functional, organism-based
Summary of the method: (§1)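 Broth microdilution MIC per NCCLS protocol in Mueller Hinton broth. Strains grown on nutrient agar at 37 °C for 24 h, then suspended in normal saline with 0.05% Tween 20. Inoculum was a McFarland-matched suspension diluted into medium. Compounds were dissolved in DMSO at 1 mg/mL stock and serially twofold diluted, top concentration 50 µg/mL. Plates incubated 35 °C, moist dark chamber, 24 h. MIC read spectrophotometrically.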

Pseudomonas aeruginosa = assay: Antibacterial activity against Pseudomonas aeruginosa ATCC BAA427 after 24 hrs; format: functional, organism-based; summary of the method: as §1
Staphylococcus aureus [1] = assay: Antibacterial activity against floxacin and methicillin-resistant Staphylococcus aureus ATCC 25923 after 24 hrs; format: functional; conditions: ATCC 25923, 24 h
Staphylococcus aureus [2] = assay: Antibacterial activity against methicillin-resistant Staphylococcus aureus ATCC 70069 after 24 hrs; format: functional; conditions: ATCC 70069, 24 h
Staphylococcus aureus [3] = assay: Antibacterial activity against […] Staphylococcus aureus ATCC 29213 after 24 hrs; format: functional; conditions: ATCC 29213, 24 h
Bacillus cereus = assay: Antibacterial activity against Bacillus cereus MTCC 430 after 24 hrs; format: functional; conditions: MTCC 430, 24 h; summary of the method: as §1
Enterococcus faecalis = assay: Antibacterial activity against Enterococcus faecalis MTCC 439 after 24 hrs; format: functional; conditions: MTCC 439, 24 h; summary of the method: as §1
Klebsiella pneumoniae = assay: Antibacterial activity against Klebsiella pneumoniae ATCC 27736 after 24 hrs; format: functional; conditions: ATCC 27736, 24 h; summary of the method: as §1
Streptococcus pyogenes = assay: Antibacterial activity against Streptococcus pyogenes after 24 hrs; format: functional; summary of the method: as §1

SMILES | Activity (Escherichia coli) | Activity (Pseudomonas aeruginosa) | MIC (Staphylococcus aureus [1]) | MIC (Staphylococcus aureus [2]) | MIC (Staphylococcus aureus [3]) | MIC (Bacillus cereus) | MIC (Enterococcus faecalis) | MIC (Klebsiella pneumoniae) | MIC (Streptococcus pyogenes)
CC(=O)NC[C@H]1CN(c2ccc(N3CCN(C(=O)C4CC(c5ccc(Cl)c(Cl)c5)=NO4)CC3)c(F)c2)C(=O)O1 (mixture of isomers) | inactive | inactive | 0.329 µM | 0.329 µM | 2.7 µM | 0.156 µM | 0.329 µM | 0.329 µM | 0.329 µM
CC(=O)NC[C@H]1CN(c2ccc(N3CCN(C(=O)C4CC(c5cccc(C(F)(F)F)c5)=NO4)CC3)c(F)c2)C(=O)O1 (mixture of isomers) | inactive | inactive | 1.35 µM | 1.35 µM | 2.7 µM | 1.35 µM | 1.35 µM | 2.7 µM | 1.35 µM
CC(=O)NC[C@H]1CN(c2ccc(N3CCN(C(=O)C4CC(c5ccc(C(F)(F)F)cc5)=NO4)CC3)c(F)c2)C(=O)O1 (mixture of isomers) | inactive | inactive | 0.676 µM | 0.676 µM | 2.7 µM | 0.676 µM | 0.329 µM | 0.676 µM | 0.676 µM
CC(=O)NC[C@H]1CN(c2ccc(N3CCN(C(=O)C4CC(c5ccccc5)=NO4)CC3)c(F)c2)C(=O)O1 (mixture of isomers) | inactive | inactive | 24.6 µM | 24.6 µM | 24.6 µM | 24.6 µM | 24.6 µM | 24.6 µM | 24.6 µM
CC(=O)NC[C@H]1CN(c2ccc(N3CCN(C(=O)C4CC(c5cccs5)=NO4)CC3)c(F)c2)C(=O)O1 (mixture of isomers) | inactive | inactive | 6.06 µM | 24.3 µM | 24.3 µM | 6.06 µM | 24.3 µM | 6.06 µM | 12.1 µM
CC(=O)NC[C@H]1CN(c2ccc(N3CCN(C(=O)C4CC(c5ccsc5)=NO4)CC3)c(F)c2)C(=O)O1 (mixture of isomers) | inactive | inactive | 12.1 µM | 6.06 µM | 24.3 µM | 12.1 µM | 12.1 µM | 6.06 µM | 12.1 µM
CC(=O)NC[C@H]1CN(c2ccc(N3CCN(C(=O)C4CC(c5ccccn5)=NO4)CC3)c(F)c2)C(=O)O1 (mixture of isomers) | inactive | inactive | 0.765 µM | 1.53 µM | 1.53 µM | 0.765 µM | 0.372 µM | 0.765 µM | 0.372 µM
CC(=O)NC[C@H]1CN(c2ccc(N3CCN(C(=O)C4CC(c5ccc(F)cc5)=NO4)CC3)c(F)c2)C(=O)O1 (mixture of isomers) | inactive | inactive | 0.74 µM | 0.74 µM | 0.74 µM | 0.74 µM | 0.74 µM | 1.48 µM | 0.74 µM
CC(=O)NC[C@H]1CN(c2ccc(N3CCN(C(=O)C4CC(c5ccc(Cl)cc5)=NO4)CC3)c(F)c2)C(=O)O1 (mixture of isomers) | inactive | inactive | 0.166 µM | 0.35 µM | 2.87 µM | 0.35 µM | 0.35 µM | 0.166 µM | 0.349 µM
COc1ccc(C2=NOC(C(=O)N3CCN(c4ccc(N5C[C@H](CNC(C)=O)OC5=O)cc4F)CC3)C2)cc1O (mixture of isomers) | inactive | inactive | 0.342 µM | 0.703 µM | 0.703 µM | 0.342 µM | 0.342 µM | 0.342 µM | 0.703 µM
CC(=O)NC[C@H]1CN(c2ccc(N3CCN(C(=O)C4CC(c5ccc6c(c5)OCO6)=NO4)CC3)c(F)c2)C(=O)O1 (mixture of isomers) | inactive | inactive | 0.163 µM | 0.344 µM | 2.82 µM | 0.344 µM | 0.344 µM | 0.163 µM | 0.344 µM
CC(=O)NC[C@H]1CN(c2ccc(N3CCN(C(=O)C4CC(c5ccc(C)cc5)=NO4)CC3)c(F)c2)C(=O)O1 (mixture of isomers) | inactive | inactive | 0.363 µM | 1.49 µM | 2.98 µM | 0.363 µM | 0.746 µM | 0.363 µM | 0.746 µM
CC(=O)NC[C@H]1CN(c2ccc(N3CCN(C(=O)C4CC(c5cccc([N+](=O)[O-])c5)=NO4)CC3)c(F)c2)C(=O)O1 (mixture of isomers) | inactive | inactive | 0.343 µM | 0.704 µM | 0.704 µM | 0.162 µM | 0.0866 µM | 0.704 µM | 0.704 µM
CC(=O)NC[C@H]1CN(c2ccc(N3CCN(C(=O)C4CC(c5ccco5)=NO4)CC3)c(F)c2)C(=O)O1 (mixture of isomers) | inactive | inactive | 0.781 µM | 1.56 µM | 6.25 µM | 1.56 µM | 0.781 µM | 1.56 µM | 0.781 µM
CC(=O)NC[C@H]1CN(c2ccc(N3CCN(C(=O)C4CC(c5ccc(F)c(F)c5)=NO4)CC3)c(F)c2)C(=O)O1 (mixture of isomers) | inactive | inactive | 0.349 µM | 0.349 µM | 0.716 µM | 0.349 µM | 0.349 µM | 0.716 µM | 0.349 µM
CC(=O)NC[C@H]1CN(c2ccc(N3CCOCC3)c(F)c2)C(=O)O1 [LINEZOLID] |  |  | 4.63 µM (≈ 1.56 µg/mL) | 4.63 µM (≈ 1.56 µg/mL) | 9.26 µM (≈ 3.12 µg/mL) | 2.31 µM (≈ 0.781 µg/mL) | 9.26 µM (≈ 3.12 µg/mL) | 4.63 µM (≈ 1.56 µg/mL) | 4.63 µM (≈ 1.56 µg/mL)
CN[C@H](CC(C)C)C(=O)N[C@H]1C(=O)N[C@@H](CC(N)=O)C(=O)N[C@H]2C(=O)N[C@H]3C(=O)N[C@H](C(=O)N[C@H](C(=O)O)c4cc(O)cc(O)c4-c4cc3ccc4O)[C@H](O)c3ccc(c(Cl)c3)Oc3cc2cc(c3O[C@@H]2O[C@H](CO)[C@@H](O)[C@H](O)[C@H]2O[C@H]2C[C@](C)(N)[C@H](O)[C@H](C)O2)Oc2ccc(cc2Cl)[C@H]1O [VANCOMYCIN] |  |  | 0.262 µM (≈ 0.38 µg/mL) | 4.21 µM (≈ 6.1 µg/mL) | 1.05 µM (≈ 1.52 µg/mL) | 0.128 µM (≈ 0.185 µg/mL) | 0.525 µM (≈ 0.761 µg/mL) | 0.262 µM (≈ 0.38 µg/mL) | 0.262 µM (≈ 0.38 µg/mL)
